Source: PubChem (several laboratories)
Sampled rows, rich in hits. Any-hit rate of the full collection: about 3.9%.
SR-BI HDL uptake – inhibitors of SR-BI mediated HDL lipid uptake, primary screen, ldlA[mSR-BI] cells, fluorescence, single point | Scavenger receptor class B member 1 (Mus musculus), Q61009 | ldlA[mSR-BI] CHO cells, DiI-HDL uptake fluorescence, 3 h | inhibition, % at 12.5 µM | 0.96% of 320,000 active | AID 488896, 2010;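 active = mean replicate inhibition of at least 70% and a set share of replicates each scoring 70 or more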;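 also: 0% = median of neutral control wells and 100% = median of positive control wells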
SR-BI uptake up – activators of SR-BI mediated DiI-HDL uptake, primary screen, ldlA[mSR-BI] CHO cells, DiI fluorescence. 0.096% of 320,000 active. AID 504775, 2011. 3 h; 100 = double the neutral-control signal. activation, % at 12.5 µM;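 active = mean replicate activation of at least 60% and every replicate at or above 60%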;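 also: 0% = median plate neutral-control signal and 100% = twice that signal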
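material = CHO ldlA[mSR-BI] cells | medium = Ham's F12 with 0.5% BSA, HEPES 25 mM, pH 7.4 | reagent = fluorescent DiI-HDL, 10 µg/mL final | compound dosing = single-point compound dose | incubation = 3 h, 37 °C | measured by = bottom-read fluorescence, 550/595 nm | measure = HDL uptake via cellular fluorescence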
ABCB6 inh MLPCN – ABCB6 transporter inhibitors, primary screen, K562-ABCB6 cells, flow cytometry, MLPCN library; K562-ABCB6 porphyrin accumulation, 1 h; active compounds read low; fluorescence ratio to DMSO, % at 10 µM; 0.19% of 360,000 active; AID 602162, 2011;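 active = fluorescence ratio to DMSO below 75%, the collection mean minus 3 SD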;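 also: signal is porphyrin accumulated inside mitochondria; 100% equals median channel fluorescence of DMSO control wells; lower ratio means ABCB6 inhibition with less porphyrin fluorescence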
HIF act – HIF pathway transcriptional activators, primary screen, cell-based, U2OS HRE-luciferase, luminescence; U2OS HRE-luciferase reporter; normalized: DMSO 0%, desferrioxamine 100%; activation, % at 7.5 µM (by protocol); 0.32% of 300,000 active; AID 1910, 2009;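 active = mean activation of at least 10% of the iron chelator positive control signal, with at least half of replicates also reaching 10%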
GAA850 FXN act – FXN promoter activators, primary screen, cell-based, luciferase luminescence, HEK293 lucGAA850; activation, % at 6 µM; AID 540364, 2011; 0.56% of 360,000 active; HEK293 lucGAA850 FXN promoter luciferase reporter, 24 h; percent of 10 µM SAHA response;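 active = activation above the average of all compounds screened plus 3 SD, cutoff fixed separately per campaign, cut at about 7.5% in these data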;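 also: 0% = DMSO wells and 100% = 10 µM SAHA wells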
AHR activator – AHR activators, primary screen, cell-based, luminescence, luciferase reporter, human | Aryl hydrocarbon receptor (Homo sapiens), P35869 | AID 2796, 2010 | 2.5% of 320,000 active | activation, % at 5 µM | AHR-responsive luciferase reporter cells; in the data active = activation above about 47%;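 also: 0% = vehicle wells and 100% = reference agonist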
GAA30 FXN cntr – GAA30 FXN promoter activators, confirmation, counter-screen for GAA850 frataxin promoter activator project, cell-based, luminescence, HEK293, lucGAA30, triplicate | HEK293 lucGAA30 FXN promoter luciferase, 24 h; DMSO = 0%, 5 µM ipriflavone = 100% | shares compounds with GAA850 FXN act | 66% of 1,900 active | activation, % at 6 µM;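 active = mean activation above the mean of solvent-only control wells plus 3 SD, cut at about 22% in these data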;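 also: counterscreen of GAA850 promoter hits where activity marks nonselective or luminescence artifacts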
GAA850 confirm – FXN GAA850 promoter activators in reporter cells, confirmation, cell-based, luminescence, HEK293 lucGAA850, triplicate | shares compounds with GAA850 FXN act | HEK293 lucGAA850 FXN promoter luciferase reporter, 24 h; 100% = activation by SAHA | activation, % at 6 µM | 86% of 1,900 active | AID 588351, 2011;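 active = mean activation above a set limit taken from the primary screen, cut at about 8% in these data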;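 also: 0% = DMSO wells and 100% = 10 µM SAHA wells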
An asterisk follows results filed as active; x = no result shown.

SMILES | SR-BI HDL uptake | SR-BI uptake up | ABCB6 inh MLPCN | HIF act | GAA850 FXN act | AHR activator | GAA30 FXN cntr | GAA850 confirm
O=C1CC(c2ccccc2)CC(O)=C1C=NCc1ccc(Cl)c(Cl)c1 (centres undefined) | -9 | 9 | 98 | 0 | -2 | 5 | x | x
O=C(NCc1ccco1)c1ccc(Cn2c(=O)c3ccccc3n(Cc3cccc(F)c3)c2=O)cc1 | 48 | -48 | 97 | -2 | 8.0* | 2 | 5 | 7
Cc1cc(C(F)(F)F)c2c(N)c(C(=O)NCc3ccc(Cl)cc3)sc2n1 | x | x | 102 | x | x | x | x | x
Cc1ccc(/C=C/C(=O)N2CCN(S(=O)(=O)c3ccc(C)c(C)c3)CC2)o1 | 0 | 0 | 99 | 0 | 7.6* | 1 | 13 | 4
CN(C)S(=O)(=O)N(CC(=O)Nc1ccccc1F)c1ccccc1 | 2 | -2 | 101 | 0 | 1 | 4 | x | x
COc1ccc(Cl)cc1NC(=O)CCn1cnc2ccccc2c1=O | 33 | -33 | 92 | 0 | 0 | 0 | x | x
COc1cc(/C=C/c2ccc3cccc(O)c3n2)ccc1O | 20 | -20 | 97 | 4 | 5 | 5 | x | x
Nc1ccccc1Nc1cc(-c2ccccc2)[nH]n1 | 6 | -6 | 123 | 2 | 9.3* | x | 92* | 54*
COc1ccc(NC(=O)C(OC(=O)c2cnc(C)cn2)c2ccccc2)cc1Cl (centres undefined) | -9 | 9 | 93 | -20 | 1 | 7 | x | x
N#CCCN1CCN(C(=S)c2ccc(-c3ccc(Cl)c(Cl)c3)o2)CC1 | 61 | -61 | 108 | 1 | 8.7* | 15 | 72* | 30*
O=C(N/N=C/c1ccc(O)cc1)Nc1cccc2nsnc12 | 22 | -22 | 99 | 4 | 11* | 9 | 57* | 37*
COc1ccccc1C(=O)C1Nc2ccccc2-c2nnc(SC)nc2O1 (centres undefined) | -16 | 16 | 100 | 0 | 8.8* | 8 | 16 | 5
CCC1Cc2c(nc(N)c3c(N)nc(N4CCOCC4)c(C#N)c23)O1 (centres undefined) | 28 | -28 | 96 | -1 | 0 | 4 | x | x
Cc1ccsc1/C=C/c1ccc2cccc(O)c2n1 | 13 | -13 | 92 | 1 | 8.5* | 94* | 4 | 24*
Cc1ccc(NC(=O)C(=O)NCc2ccccn2)cc1 | -23 | 23 | 104 | 3 | 8.3* | 7 | 90* | 38*
COc1ccccc1C(=O)Nc1ccc2c(c1)CN(C(=O)CSC)CC2 | 37 | -37 | 99 | 5 | -3 | -6 | x | x
Cc1ccc(NN2C(=O)C=C(c3ccc(Cl)cc3)C2=O)cc1 | 6 | -6 | 97 | 0 | 9.5* | 2 | -6 | 18*
CCC(=O)N1CCCC(C)(C(=O)Nc2nccc3cccnc23)C1 (centres undefined) | x | x | 99 | x | 1 | x | x | x
CC[C@@]12C(=O)N(c3cccc(Br)c3)C(=O)N1[C@H](c1ccc(OC)cc1)[C@@H]1C(=O)N(C(C)(C)C)C(=O)[C@@H]12 | -19 | 19 | 103 | 0 | 11* | -1 | 39* | 9.2*
O=C1NC(C(=O)O)=CC(c2cccc(Cl)c2Cl)N1 (centres undefined) | -8 | 8 | 97 | x | 0 | 1 | x | x
Oc1cccc2ccc(/C=C/c3cccs3)nc12 | 11 | -11 | 97 | 3 | 11* | 70* | 35* | 24*
Cn1c(Cc2cccs2)nnc1SCC(=O)Nc1ccc(C(N)=O)cc1 | -15 | 15 | 100 | 0 | 2 | 0 | x | x
O=C(CSc1nnc(CNc2ccc(F)cc2)o1)N1CCN(C(=O)c2ccco2)CC1 | -8 | 8 | 89 | 0 | -1 | 1 | x | x
CCOC(=O)c1nc(C)c(C(C)=O)s1 | 0 | 0 | 95 | 1 | 0 | 3 | x | x
S=c1[nH]nc(-c2ccco2)n1/N=C/C(Cl)=C/c1ccccc1 | 6 | -6 | 99 | 4 | 8.0* | -1 | 78* | 32*
SMILES | SR-BI HDL uptake | SR-BI uptake up | ABCB6 inh MLPCN | HIF act | GAA850 FXN act | AHR activator | GAA30 FXN cntr | GAA850 confirm
COc1cc(SC)ccc1C(=O)Nc1ncc(Cl)cc1Cl | 40 | -40 | 99 | 2 | 9.8* | -4 | 119* | 41*
COc1ccc(NC(=S)N2CCC(c3nc4ccc(Cl)cc4[nH]3)CC2)c(OC)c1 | 12 | -12 | 92 | 0 | -2 | 7 | x | x
COc1ccc2nc(N3CCN(C(=O)C4COc5ccccc5O4)CC3)sc2c1 (centres undefined) | 13 | -13 | 101 | 3 | 9.0* | 4 | 104* | 32*
CCC(C)(C)NC(=O)C(c1ccccc1)N(C(=O)c1csnn1)C1CC1 (centres undefined) | -18 | 18 | 96 | 0 | -1 | -3 | x | x
O=C(CCC(=O)N1CCSc2ccccc21)NC1CCCCC1 | 2 | -2 | 108 | 0 | 8.0* | 2 | 14 | 5
O=C(Nc1cccc(NC(=O)c2c(F)cccc2F)n1)c1c(F)cccc1F | 61 | -61 | 98 | -7 | 0 | 5 | x | x
NC(=O)C(c1ccc(Sc2ccccc2)nn1)c1ccc(Cl)cc1Cl (centres undefined) | -7 | 7 | 102 | 0 | 2 | 0 | x | x
CN1/C(=C/C(=O)c2nc(S(C)(=O)=O)ncc2Cl)C(C)(C)c2ccccc21 | 1 | -1 | 151 | x | 9.8* | -6 | -109 | -19
c1ccc2c(OCCCCN3CCOCC3)cccc2c1 | 3 | -3 | 102 | -7 | 2 | 4 | x | x
CS(=O)(=O)c1ccc2nc(NC(=O)c3ccco3)sc2c1 | -6 | 6 | 98 | 1 | 1 | 4 | x | x
